Results collected from several papers.
Lines come from different studies, so protocols differ.
DRD2: D(2) dopamine receptor (DRD2, Homo sapiens, UniProt P14416)
BRAF V600E: Serine/threonine-protein kinase B-raf (BRAF, Homo sapiens, UniProt P15056, V600E)
ADORA3: Adenosine receptor A3 (ADORA3, Homo sapiens, UniProt P0DMS8)
PARP16: Protein mono-ADP-ribosyltransferase PARP16 (PARP16, Homo sapiens, UniProt Q8N5Y8)
AGTR1: Type-1 angiotensin II receptor (AGTR1, Homo sapiens, UniProt P30556)
Blk: Tyrosine-protein kinase Blk (Blk, Mus musculus, UniProt P16277)
NPY1R: Neuropeptide Y receptor type 1 (NPY1R, Homo sapiens, UniProt P25929)

Compound | target | assay | setting | inhibition
CC(=O)N[C@H]1CSSC[C@@H](C(=O)N[C@H](Cc2c[nH]c3ccccc23)C(N)=O)NC(=O)[C@@H](Cc2ccccc2)NC(=O)[C@H](CCCNC(=N)N)NC1=O | Melanocortin receptor 3 (MC3R, Homo sapiens, UniProt P41968) | ligand displacement, radioligand | 10 µM, 40 min | 35%
O=C1CC(N2CCN(Cc3ccccc3)CC2)C(=O)N1c1ccc2c(c1)OCCO2 (stereo not shown) | DRD2 | enzyme activity, inhibitor | 10 µM | 34.1%
Cc1ccc(C(CS(=O)(=O)c2ccccc2)=NN=C2N=C(c3ccc(Br)cc3)CS2)cc1 | BRAF V600E | enzyme activity, inhibitor, ATP luminescence | 0.1 µM | 61%
CCCCCCN1CCCn2c1nc1c2c(=O)n(C)c(=O)n1C | ADORA3 | ligand displacement, radioligand | 10 µM, cell membranes | 39%
CN(C)C(=O)N[C@H]1CC[C@H](CCN2CCN(c3cccc(Cl)c3Cl)CC2)CC1 | DRD2 | cell-free assay | 10 µM | 101%
COCCOc1ccc(N2CCN(CCn3ncc4c3nc(N)n3nc(-c5ccco5)nc43)CC2)cc1 | ADORA3 | ligand displacement, radioligand | 10 µM, cell membranes | 35%
Cc1ccc(C(C)C)c(OCC(O)CN2CCN(c3ccccc3F)CC2)c1 (stereo not shown) | DRD2 | enzyme activity, inhibitor | 10 µM | 32.3%
O=C1NCCCc2c(O)cccc21 | PARP16 | enzyme activity, inhibitor | 10 µM | 0%
COc1cc(NC(C)=O)c(Cl)cc1C(=O)Nc1nccs1 | AGTR1 | cell-free assay | 10 µM | 4.8%
Nc1ccc2c(c1)CCCn1nnnc1-2 | PARP16 | enzyme activity, inhibitor | 10 µM | 53%
CNCc1ccc(-c2cc(-c3nc(-c4ccc(S(=O)(=O)C(C)C)cc4)cnc3N)on2)cc1 | Blk | enzyme activity, inhibitor | 0.4 µM | 2%
CNC(=O)c1cc(Oc2ccc(NC(=O)Nc3ccc(Cl)c(C(F)(F)F)c3)cc2)ccn1 | Blk | enzyme activity, inhibitor | 0.3 µM | -25%
Cc1ccc(C(CS(=O)(=O)c2ccccc2)=NNc2nc(-c3ccc(OCCCCOc4ccc(-c5csc(NN=C(CS(=O)(=O)c6ccccc6)c6ccc(C)cc6)n5)cc4)cc3)cs2)cc1 | BRAF V600E | enzyme activity, inhibitor, ATP luminescence | 0.1 µM | 57%
COc1ccccc1N1CCN(CC(O)Cn2cnc3c2c(=O)n(C)c(=O)n3C)CC1 (stereo not shown) | DRD2 | enzyme activity, inhibitor | 10 µM | 2.6%
Cc1ccc(Nc2nccc(N(C)c3ccc4c(C)n(C)nc4c3)n2)cc1S(N)(=O)=O | Dual specificity mitogen-activated protein kinase kinase 4 (Map2k4, Mus musculus, UniProt P47809) | enzyme activity, inhibitor | 0.3 µM | 11%
CCC(=O)c1ccc(OCC(O)CN2CCN(S(=O)(=O)N3CCCCC3)CC2)cc1 (stereo not shown) | DRD2 | enzyme activity, inhibitor | 10 µM | 6.8%
CN(C)C1CCN(CC#Cc2nn(C3CCCC3)c3nc(NCc4ccccc4)ncc23)C1 (stereo not shown) | Mitogen-activated protein kinase 8 (MAPK8, Homo sapiens, UniProt P45983) | enzyme activity, inhibitor, FRET | 10 µM | 8%
COc1cc2c3c(c1OC)-c1cc4c(cc1CC3N(C)CC2)OCO4 (racemic) | 5-hydroxytryptamine receptor 1E (HTR1E, Homo sapiens, UniProt P28566) | ligand displacement, radioligand | 10 µM | 62%
CCN(Cc1ccccc1C(F)(F)F)C(=O)C1CCN(S(=O)(=O)c2ccc3[nH]ncc3c2)CC1 | ADORA3 | ligand displacement, radioligand | 10 µM | 14%
O=C(c1ccc(Cl)cc1)N(Cc1ccccc1)C1CCCCC1 | AGTR1 | cell-free assay | 10 µM | -0.9%
CC(=O)Nc1ccc(N2C(=O)CC(NCCc3ccccc3)C2=O)cc1 (stereo not shown) | DRD2 | enzyme activity, inhibitor | 10 µM | 37.8%
Cn1cnc(Br)c1C1=CN(c2ncnc3[nH]cnc23)CCS1 | Serine/threonine-protein kinase Nek5 (NEK5, Homo sapiens, UniProt Q6P3R8) | enzyme activity, inhibitor, radiometric | 2 µM | 90.4%
O=C(c1ccc(F)cc1)N(Cc1ccccc1)C1CCCCC1 | NPY1R | cell-free assay | 10 µM | -9%

Compound | target | assay | setting | inhibition
O=C(CSc1nc2nccnc2c(=O)n1CCc1ccccc1)Nc1nccs1 | Phosphatidylinositol 4-kinase type 2-alpha (PI4K2A, Homo sapiens, UniProt Q9BTU6) | enzyme activity, inhibitor | 10 µM | 9%
Cc1ccc(C(CS(=O)(=O)c2ccccc2)=NNc2nc(C)c(N=Nc3ccccc3)s2)cc1 | BRAF V600E | enzyme activity, inhibitor, ATP luminescence | 10 µM | 85%
CCN(CC)CCNC(=O)c1c(C)[nH]c(/C=C2\C(=O)Nc3ccc(F)cc32)c1C | Blk | enzyme activity, inhibitor | 0.3 µM | 36%
CCC(C)N1CCCn2c1nc1c2c(=O)n(C)c(=O)n1C (stereo not shown) | ADORA3 | ligand displacement, radioligand | 10 µM, cell membranes | 14%
Cc1ccc(C(CS(=O)(=O)c2ccccc2)=NNC2=NC(=O)C(=NNc3ccc([N+](=O)[O-])cc3)S2)cc1 | BRAF V600E | enzyme activity, inhibitor, ATP luminescence | 10 µM | 89%
CCCCn1c(=O)c2[nH]c(C34CC5CC(CC3C5)C4)nc2n(CCCO)c1=O | ADORA3 | ligand displacement, radioligand | 10 µM, cell membranes | 39%
Cc1ccc(C(CS(=O)(=O)c2ccccc2)=NNc2nc(C)c(N=Nc3cccc(C)c3)s2)cc1 | BRAF V600E | enzyme activity, inhibitor, ATP luminescence | 0.1 µM | 63%
CC(O)c1ccc(-c2ccc(CNCCc3c[nH]c4ccccc34)o2)cc1 (stereo not shown) | DRD2 | enzyme activity, inhibitor | 10 µM | 36.8%
CN(C(=O)N(C)C1C2CC3CC(C2)CC1C3)c1ccc(F)c(F)c1F (stereo not shown) | ephB (Mycobacterium tuberculosis, UniProt I6YC03) | enzyme activity, inhibitor | 10 nM | < 1%
CC(O)c1ccc(-c2ccc(CNCCc3ccc(S(N)(=O)=O)cc3)o2)cc1 (stereo not shown) | DRD2 | enzyme activity, inhibitor | 10 µM | 22.1%
C=CCN1CCCn2c1nc1c2c(=O)n(C)c(=O)n1C | ADORA3 | ligand displacement, radioligand | 10 µM, cell membranes | 17%
Nc1ncnc2[nH]cnc12 | ADORA3 | ligand displacement, radioligand | 30 µM, cell membranes | 13%
COc1ccc2c(c1)C(=O)N(CCCN1CCN(c3ccccc3OC)CC1)C2 | DRD2 | ligand displacement, radioligand | 10 µM | 85%
CCCC(C)N1CCCn2c1nc1c2c(=O)n(C)c(=O)n1C (stereo not shown) | ADORA3 | ligand displacement, radioligand | 10 µM, cell membranes | 17%
Oc1cccc(Nc2nc(-c3ccc(F)cc3F)cs2)c1 | AGTR1 | cell-free assay | 10 µM | -7.2%
O=C(Nc1ccc(S(=O)(=O)N2CCC(Cl)CC2)cc1)c1ccc([N+](=O)[O-])o1 | NPY1R | ligand displacement, radioligand | 10 µM | 7%
Cc1ccc(C(CS(=O)(=O)c2ccccc2)=NNC2=NC(=O)C(=NNc3ccccc3)S2)cc1 | BRAF V600E | enzyme activity, inhibitor, ATP luminescence | 10 nM | 32%
O=C1N=C(N2CCCCN2)S/C1=C\c1ccc(F)cc1O | ADORA3 | ligand displacement, radioligand | 10 µM | 27%
NC(=S)NN=C(CS(=O)(=O)c1ccccc1)c1ccc(F)cc1 | BRAF V600E | enzyme activity, inhibitor, ATP luminescence | 10 µM | 92%
CCCCCC(C)N1CCCn2c1nc1c2c(=O)n(C)c(=O)n1C (stereo not shown) | ADORA3 | ligand displacement, radioligand | 10 µM, cell membranes | 32%
Cc1ccc(C(CS(=O)(=O)c2ccccc2)=NN=C2N=C(c3ccc(C)cc3)CS2)cc1 | BRAF V600E | enzyme activity, inhibitor, ATP luminescence | 10 µM | 86%
CC(C)CC(C)N1CCCn2c1nc1c2c(=O)n(C)c(=O)n1C (stereo not shown) | ADORA3 | ligand displacement, radioligand | 10 µM, cell membranes | 22%
O=C1NCCCc2ccc(F)cc21 | PARP16 | enzyme activity, inhibitor | 10 µM | 74%
